Rows were chosen to be rich in hits. Some 2.2% of all compounds tested hit in one or more screens of this group.
PolyA inh: polyadenylation inhibitors in yeast reporter cells, primary screen, luminescence, S. cerevisiae; S. cerevisiae SKY197-pL101 polyadenylation reporter, beta-gal luminescence; efflux-impaired pdr1/pdr3 knockout yeast; score 100 = 6 SD above DMSO; activity score, % at 12 µM; actives 0.02% (n = 300,000);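 active = lowest replicate activity score at least 50, where 100 means six control SD above control mean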;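 also: yeast exposed to compound for 9 h at 30 °C; higher score means more reporter readthrough which indicates perturbed polyadenylation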
T cruzi repl: inhibitors of intracellular T. cruzi growth, primary screen, luminescence, NIH3T3 host cells; T. cruzi beta-gal in NIH3T3, 90 h; inhibition, % (test concentration not listed); actives 1.4% (n = 300,000);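 active = mean inhibition across valid replicates above about 55%, limit read from the data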;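 also: signal also drops with host cell toxicity which is not excluded here; 0% = plate median of DMSO wells and 100% = zero luminescence signal; higher percent means less beta-gal luminescence so fewer parasites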
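System: Mouse NIH/3T3 fibroblasts infected with β-gal-expressing T. cruzi Tulahuen C4 | Quantity: NIH/3T3 cells, 5,000 per well | Reagent: 5000 reporter trypomastigotes per well | Dosing: Compound pinned at 50 nL/well, DMSO | Schedule: 3 h host attachment, then at least 90 h co-culture | Detection: GalScreen luminescence, 60 min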
Efflux pump mplx: inhibitors of Candida efflux pumps in yeast, primary screen, S. cerevisiae, Nile Red, multiplex. actives 0.44% (n = 330,000). AID 485275, 2010. inhibition, % at 10 µM. S. cerevisiae Candida pump triplex;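 active = plate passing quality check with inhibition over a set limit, or well fluorescence over plate mean plus 4 SD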;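 also: Nile Red retained in pooled yeast measured as flow cytometry median fluorescence; 0% = buffer negative control and 100% = Enniatin B positive control; higher means more Nile Red kept so more efflux inhibition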
AI-2 QS mod: Vibrio harveyi AI-2 quorum sensing modulators, primary screen, JMH597 strain, luminescence/OD600 ratio; Vibrio harveyi JMH597 AI-2 luminescence/OD600 ratio, 9 h; stronger effect = lower value; strain lacks LuxN and CqsS sensors; 0 = neutral-control median; activity change, % at 7.5 µM; actives 0.4% (n = 300,000); in the data active = activity change below about -75%, passing the limit was not always enough;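 also: luminescence divided by OD600 gain over 9 h not by final OD600 alone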
HDAC3 inh: HDAC3 deacetylase inhibitors, primary screen, biochemical, fluorescence, cell-free homogeneous. recombinant HDAC3, fluorogenic peptide/trypsin coupled. inhibition, % at 8.3 µM. Histone deacetylase 3 (Homo sapiens), O15379. actives 0.15% (n = 320,000). AID 2718, 2010; in the data active = inhibition above about 26%, passing the limit was not always enough
Target sequence (O15379 whole entry, looked up): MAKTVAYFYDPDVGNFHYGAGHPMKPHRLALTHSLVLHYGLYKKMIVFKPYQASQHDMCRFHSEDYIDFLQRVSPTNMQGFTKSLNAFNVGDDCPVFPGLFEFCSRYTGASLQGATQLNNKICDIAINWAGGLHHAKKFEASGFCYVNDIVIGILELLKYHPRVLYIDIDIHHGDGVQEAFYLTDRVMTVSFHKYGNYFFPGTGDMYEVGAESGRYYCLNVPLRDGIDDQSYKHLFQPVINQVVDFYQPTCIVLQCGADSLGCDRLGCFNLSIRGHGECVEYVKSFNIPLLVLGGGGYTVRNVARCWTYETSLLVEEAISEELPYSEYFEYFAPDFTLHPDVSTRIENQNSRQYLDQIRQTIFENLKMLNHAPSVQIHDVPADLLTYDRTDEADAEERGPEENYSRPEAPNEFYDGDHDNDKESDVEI
* hit, by the source's call.

For COc1cccc(CC2(CO)CCCN(Cc3ccccc3Cl)C2)c1 (stereo not drawn) the results were PolyA inh 14.2, T cruzi repl 25.9, Efflux pump mplx 0.0, AI-2 QS mod -7.1 and HDAC3 inh 5.9.
Screening CN1CCN(CC2(O)CCN(S(=O)(=O)c3ccc(Cl)cc3)CC2)CC1 returned PolyA inh 15.0, T cruzi repl 71.6*, Efflux pump mplx -0.2, AI-2 QS mod 13.1 and HDAC3 inh 1.9.
O=C(Nc1ccc2c(c1)OCO2)c1cc(-c2ccc(O)cc2)on1 was read as PolyA inh -12.5, T cruzi repl 54.9*, Efflux pump mplx -0.1, AI-2 QS mod 31.2 and HDAC3 inh -0.1.
Screening COc1ccc(S(=O)(=O)n2nc(OC(=O)c3ccccc3)cc2N)cc1 returned PolyA inh -13.6, T cruzi repl -13.3, Efflux pump mplx -0.2, AI-2 QS mod -2.6 and HDAC3 inh 53.9*.
`N#Cc1c(N2CCCCC2)nc(N2CCCCC2)c2c1CCN(Cc1ccccc1)C2` gave PolyA inh -11.0, T cruzi repl 56.3*, Efflux pump mplx 0.1, AI-2 QS mod 24.8 and HDAC3 inh -15.1.
Screening O=S(=O)(NCC1(N2CCOCC2)CCCCC1)c1ccc(Cl)cc1C(F)(F)F returned PolyA inh 8.1, T cruzi repl 21.4, Efflux pump mplx -0.1, AI-2 QS mod 9.3 and HDAC3 inh 8.1.
`COc1ccccc1CCNC(=O)CSc1nc(=O)[nH]c2c1CCC2` gave PolyA inh 2.4, T cruzi repl -6.7, Efflux pump mplx -0.1, AI-2 QS mod 10.8 and HDAC3 inh 5.7.
Screening Cc1[nH]c2ccccc2c(=O)c1CN1CCCCC1 returned PolyA inh -11.8, T cruzi repl -4.6, Efflux pump mplx 0.1, AI-2 QS mod 0.7 and HDAC3 inh 3.0.
`O=S(=O)(CS(=O)(=O)c1ccc(Cl)cc1)c1ccc(Cl)cc1` gave PolyA inh -1.7, T cruzi repl 2.7, Efflux pump mplx 0.2, AI-2 QS mod 17.6 and HDAC3 inh 0.9.
For CCCN(CC(=O)Nc1ccccc1C)C(=O)c1ccc(C2SCCS2)cc1 the results were PolyA inh -3.7, T cruzi repl 1.1, Efflux pump mplx -0.1 and HDAC3 inh 80.3*.
Screening COc1ccc(CCN2C(=NC(C)=O)SC3CS(=O)(=O)CC32)cc1OC (stereo not drawn) returned PolyA inh 1.5, T cruzi repl -22.0, Efflux pump mplx 0.1, AI-2 QS mod 50.2 and HDAC3 inh -17.0.
Cc1nc(-c2ccccn2)nc(N2CCOCC2)c1Cl was read as PolyA inh 18.9, T cruzi repl -56.8, Efflux pump mplx 0.1, AI-2 QS mod 8.4 and HDAC3 inh 1.3.
COc1cccc(N(C(=O)CCl)C(C(=O)NCCc2ccccc2)c2cccs2)c1 (stereo not drawn) was read as PolyA inh 18.8, T cruzi repl 30.4, Efflux pump mplx 0.2, AI-2 QS mod 28.3 and HDAC3 inh -5.0.
C=C1c2cccc(O)c2C(=O)C2C(=O)[C@]3(O)C(=O)C(C(N)=O)C(=O)[C@@H](N(C)C)[C@@H]3[C@@H](O)[C@H]12 (stereo partly drawn) was read as Efflux pump mplx -0.1.
Screening O=C(OCc1cc(=O)n2c(n1)sc1ccccc12)c1ccc(O)cc1 returned PolyA inh -10.7, T cruzi repl 5.6, Efflux pump mplx 0.7, AI-2 QS mod 30.9 and HDAC3 inh 3.2.
For COc1ccc(-c2c[n+](CC(=O)c3cccs3)c3n2CCC3)cc1 the results were PolyA inh 3.7, T cruzi repl 0.1, Efflux pump mplx 0.0, AI-2 QS mod 4.6 and HDAC3 inh 2.5.
COc1ccc(-c2cc(C(F)(F)F)n3nc(C(=O)Nc4cc(C)on4)cc3n2)cc1OC was read as Efflux pump mplx 0.4, AI-2 QS mod 21.0 and HDAC3 inh -8.9.
For CS(=O)(=O)c1ncc(Cl)c(C(=O)Nc2ccc(OC(F)F)cc2)n1 the results were PolyA inh -6.9, T cruzi repl 55.0*, Efflux pump mplx 0.0, AI-2 QS mod inconclusive and HDAC3 inh 1.7.
`O=C(NCCN1CCOCC1)C(=O)NCC1OCCN1S(=O)(=O)c1ccccc1` (stereo not drawn) gave PolyA inh 5.9, T cruzi repl 2.4, Efflux pump mplx 0.1, AI-2 QS mod 21.0 and HDAC3 inh 2.8.
Screening Cc1ccc(C)c(Oc2ccc(S(=O)(=O)N3CCN(C)CC3)cn2)c1 returned PolyA inh -1.5, T cruzi repl 55.1*, Efflux pump mplx 0.0 and HDAC3 inh -2.5.
Screening Clc1ccc(CNc2ccc(CNc3ncn[nH]3)cc2)c(Cl)c1 returned PolyA inh -1.7, T cruzi repl -10.5, Efflux pump mplx -0.1, AI-2 QS mod 24.0 and HDAC3 inh -0.7.
Cc1ccc(-n2c(-c3ccccc3)cc(/C=N/NC(=O)CC#N)c2-c2ccccc2)cc1 was read as PolyA inh -3.4, T cruzi repl 65.4*, Efflux pump mplx 0.1, AI-2 QS mod 14.6 and HDAC3 inh -4.7.
`O=C(NC1CCCCC1)C(c1ccncc1)N(Cc1ccccc1)C(=O)c1ccc(-c2ccccc2)[nH]1` (stereo not drawn) gave PolyA inh 3.8, T cruzi repl 70.3*, Efflux pump mplx -0.2, AI-2 QS mod -4.6 and HDAC3 inh 17.1.
For CC1Cc2cc(/C(O)=C3/C(=O)C(=O)N(CCCn4ccnc4)C3c3ccc(Br)cc3)ccc2O1 (stereo not drawn) the results were PolyA inh -11.1, T cruzi repl -7.1, Efflux pump mplx 0.2, AI-2 QS mod 43.0 and HDAC3 inh 6.7.
COc1ccc(Nc2nc(NC(C)(C)C)nc(N3CCOCC3)n2)c(OC)c1 was read as PolyA inh -19.6, T cruzi repl 59.3*, Efflux pump mplx 0.5, AI-2 QS mod 6.4 and HDAC3 inh 3.1.
Screening CS(=O)(=O)c1cccc(NC(=O)c2ccc(Cl)c(Cl)c2)c1 returned PolyA inh 7.6, T cruzi repl 57.7*, Efflux pump mplx 0.1, AI-2 QS mod -57.2 and HDAC3 inh -2.3.
`Oc1c(C(Nc2cccc(C(F)(F)F)c2)c2ccncc2)ccc2cccnc12` (stereo not drawn) gave PolyA inh -2.7, T cruzi repl 78.6*, Efflux pump mplx -0.1 and AI-2 QS mod -33.7.
For Cn1cc(CN2CCCC(CO)(Cc3ccccc3)C2)c2ccccc21 (stereo not drawn) the results were PolyA inh -8.7, T cruzi repl 66.7*, Efflux pump mplx -0.1, AI-2 QS mod 23.9 and HDAC3 inh -0.6.
Screening Cc1ccc(N(Cc2ccccc2)C(=O)c2cc(S(=O)(=O)N3CCOCC3)ccc2F)cc1 returned Efflux pump mplx 0.3 and HDAC3 inh 1.6.
Screening CC1(C)SCC(C(=O)O)N1C=O (stereo not drawn) returned PolyA inh -8.3, T cruzi repl -1.5, Efflux pump mplx 0.0, AI-2 QS mod 3.3 and HDAC3 inh -4.7.

Bioassay records: PubChem BioAssay, several laboratories
